The values that follow come from ChEMBL document CHEMBL1131270, “Fluorescent probes for adenosine receptors: synthesis and biology of N6-dansylaminoalkyl-substituted NECA derivatives” (Bioorg Med Chem Lett, 1998).

In one experiment the target is T1, Adenosine receptor A3 (Rattus norvegicus, UniProt P28647).
T1 sequence (P28647 whole entry): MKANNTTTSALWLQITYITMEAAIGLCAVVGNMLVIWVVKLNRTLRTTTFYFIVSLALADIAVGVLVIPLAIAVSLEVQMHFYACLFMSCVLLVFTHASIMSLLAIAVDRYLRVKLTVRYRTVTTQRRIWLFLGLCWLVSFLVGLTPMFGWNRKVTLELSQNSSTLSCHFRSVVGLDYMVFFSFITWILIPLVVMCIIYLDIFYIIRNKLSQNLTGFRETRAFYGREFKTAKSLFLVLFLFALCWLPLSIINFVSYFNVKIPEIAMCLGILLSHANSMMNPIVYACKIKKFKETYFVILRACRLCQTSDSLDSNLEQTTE
The experiment can be described thus: Binding affinity for adenosine A3 receptor of rat testis membrane using [3H](R)-PIA. The procedure, abridged: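 Rat testis membranes were labelled with [3H]-(R)-PIA for A3 binding, with 150 nM DPCPX present to block A1 receptors. Membrane preparation and assay followed an earlier published method. IC50 values were converted to Ki by Cheng–Prusoff and reported as mean ± S.E. of three experiments.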

A further experiment addresses T2, Adenosine receptor A1 (Rattus norvegicus, UniProt P25099).
T2 sequence (P25099 whole entry): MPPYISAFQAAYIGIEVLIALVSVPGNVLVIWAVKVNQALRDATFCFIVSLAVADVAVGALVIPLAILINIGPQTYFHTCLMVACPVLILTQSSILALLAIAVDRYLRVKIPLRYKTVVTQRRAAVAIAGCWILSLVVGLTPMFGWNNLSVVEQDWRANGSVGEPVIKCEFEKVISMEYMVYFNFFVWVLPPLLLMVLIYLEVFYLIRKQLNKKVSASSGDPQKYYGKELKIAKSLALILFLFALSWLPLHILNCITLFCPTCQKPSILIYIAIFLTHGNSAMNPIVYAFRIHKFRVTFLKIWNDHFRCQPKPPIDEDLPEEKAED
As to the kind of experiment: Binding affinity for adenosine A1 receptor of rat cerebral cortex membrane using [3H]CHA. In kind it is tissue-based. The procedure, abridged: (§1)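 Competition binding on rat membrane preparations: cerebral cortex for A1 with [3H]-CHA, striatum for A2 with [3H]-CGS 21680. Membrane preparation and assay followed an earlier published method. IC50 values were converted to Ki with the Cheng–Prusoff equation and reported as mean ± S.E. of three experiments.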

The next experiment concerns the target Adenosine A2 receptor (Rattus norvegicus, UniProt P29276+P30543). As to the kind of experiment: Binding affinity for adenosine A2 receptor of rat striatal membrane using [3H]CGS-21680. The procedure, abridged: as §1

pKi: −log10 of the molar value.

A word on the pKi: it is the negative decadic logarithm of the Ki, by convention in mol/L. A higher pKi goes with a low Ki. By Ki is commonly meant a measure of affinity in units of concentration, obtained from inhibition or displacement. Low readings indicate higher affinity, high ones lower affinity. As for `CCNC(=O)[C@H]1OC(n2cnc3c(NCCCCCCCCCCCCNS(=O)(=O)c4cccc5c(N(C)C)cccc45)ncnc32)[C@H](O)[C@@H]1O` (stereo partly drawn), the pKi on Adenosine receptor A3 was 5.60; at Adenosine receptor A1 it was 5.47. Moreover, the inhibition constant Ki on Adenosine A2 receptor is on record as more than 10000 nM.
For `CCNC(=O)[C@H]1OC(n2cnc3c(NCCCNS(=O)(=O)c4cccc5c(N(C)C)cccc45)ncnc32)[C@H](O)[C@@H]1O` (stereo partly drawn), in that order: 5.74, 7.38 and 4300 nM.
For `CCNC(=O)[C@H]1OC(n2cnc3c(NCCCCNS(=O)(=O)c4cccc5c(N(C)C)cccc45)ncnc32)[C@H](O)[C@@H]1O` (stereo partly drawn), in that order: 5.70, 7.15 and 9500 nM.
For `CCNC(=O)[C@H]1OC(n2cnc3c(NCCCCCCCCCCNS(=O)(=O)c4cccc5c(N(C)C)cccc45)ncnc32)[C@H](O)[C@@H]1O` (stereo partly drawn), in that order: 5.96, 6.63 and more than 10000 nM.
As for `CCNC(=O)[C@H]1OC(n2cnc3c(NCCCCCCCCNS(=O)(=O)c4cccc5c(N(C)C)cccc45)ncnc32)[C@H](O)[C@@H]1O` (stereo partly drawn), the pKi on Adenosine receptor A3 is 6.60; at Adenosine receptor A1, 6.95. In addition, the inhibition constant Ki at Adenosine A2 receptor is listed as more than 10000 nM.
For `CCNC(=O)[C@H]1OC(n2cnc3c(NCCCCCCNS(=O)(=O)c4cccc5c(N(C)C)cccc45)ncnc32)[C@H](O)[C@@H]1O` (stereo partly drawn), in that order: 5.44, 7.57 and 4300 nM.
